From ChEMBL document CHEMBL2384929, “Synthesis and biological evaluation of fluoro analogues of antimitotic phenstatin” (Bioorg Med Chem, 2013)

Columns and labels:
Ovis aries = organism: Ovis aries; experiment: Inhibition of sheep brain tubulin assembly at 100 uM by DAPI staining-based fluorescence assay
Outline: (§1)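 Tubulin from sheep brain, purified by two assembly–disassembly cycles, at about 2–3 mg/mL in 0.1 M MES, 0.5 mM MgCl2, 1 mM EGTA, 1 mM GTP, pH 6.6. Assembly followed by DAPI fluorescence at 37 °C. Single-point inhibition tested at 100 µM. IC50 is the concentration halving the assembly rate relative to no compound, mean of two experiments, with reference inhibitors run the same day.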

SN12C = experiment: Cytotoxicity against human SN12C cells assessed as growth inhibition after 48 hrs by SRB assay; assay type: functional
Outline: (§2)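 Run in the NCI 60 human tumour cell line panel. Cells exposed for 48 h, growth read by sulforhodamine B. Compounds were first screened at a single 10 µM dose, and those meeting preset threshold inhibition criteria went on to the 5-dose screen. GI50 is the molar concentration giving 50% growth inhibition.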

NCI/ADR-RES = experiment: Cytotoxicity against human NCI/ADR-RES cells assessed as growth inhibition after 48 hrs by SRB assay; assay type: functional; outline: as §2
MDA-MB-231 = experiment: Cytotoxicity against human MDA-MB-231 cells assessed as growth inhibition after 48 hrs by SRB assay; assay type: functional; conditions: MDA-MB-231, 48 h; outline: as §2
RXF 393 = experiment: Cytotoxicity against human RXF393 cells assessed as growth inhibition after 48 hrs by SRB assay; assay type: functional; conditions: RXF 393, 48 h; outline: as §2
Hs-578T = experiment: Cytotoxicity against human Hs578T cells assessed as growth inhibition after 48 hrs by SRB assay; assay type: functional; outline: as §2
SNB-75 = experiment: Cytotoxicity against human SNB75 cells assessed as growth inhibition after 48 hrs by SRB assay; assay type: functional; conditions: SNB-75, 48 h; outline: as §2
MDA-MB-435 = experiment: Cytotoxicity against human MDA-MB-435 cells assessed as growth inhibition after 48 hrs by SRB assay; assay type: functional; conditions: MDA-MB-435, 48 h; outline: as §2
CCRF-CEM = experiment: Cytotoxicity against human CCRF-CEM cells assessed as growth inhibition after 48 hrs by SRB assay; assay type: functional; outline: as §2
[1] = Inhibition of sheep brain tubulin assembly by DAPI staining-based fluorescence assay; design: species or system Ovis aries; outline: as §1
OVCAR-3 = experiment: Cytotoxicity against human OVCAR3 cells assessed as growth inhibition after 48 hrs by SRB assay; assay type: functional; conditions: OVCAR-3, 48 h; outline: as §2
ACHN = experiment: Cytotoxicity against human ACHN cells assessed as growth inhibition after 48 hrs by SRB assay; assay type: functional; outline: as §2
Malme-3M = experiment: Cytotoxicity against human MALME-3M cells assessed as growth inhibition after 48 hrs by SRB assay; assay type: functional; outline: as §2
SW-620 = experiment: Cytotoxicity against human SW620 cells assessed as growth inhibition after 48 hrs by SRB assay; assay type: functional; conditions: SW-620, 48 h; outline: as §2
M14 = experiment: Cytotoxicity against human M14 cells assessed as growth inhibition after 48 hrs by SRB assay; assay type: functional; conditions: M14, 48 h; outline: as §2
NCI-H460 = experiment: Cytotoxicity against human NCI-H460 cells assessed as growth inhibition after 48 hrs by SRB assay; assay type: functional; conditions: NCI-H460, 48 h; outline: as §2
KM12 = experiment: Cytotoxicity against human KM12 cells assessed as growth inhibition after 48 hrs by SRB assay; assay type: functional; conditions: KM12, 48 h; outline: as §2
BT-549 = experiment: Cytotoxicity against human BT549 cells assessed as growth inhibition after 48 hrs by SRB assay; assay type: functional; conditions: BT-549, 48 h; outline: as §2
HCT-15 = experiment: Cytotoxicity against human HCT15 cells assessed as growth inhibition after 48 hrs by SRB assay; assay type: functional; conditions: HCT-15, 48 h; outline: as §2
SK-OV-3 = experiment: Cytotoxicity against human SKOV3 cells assessed as growth inhibition after 48 hrs by SRB assay; assay type: functional; conditions: SK-OV-3, 48 h; outline: as §2
NCI-H23 = experiment: Cytotoxicity against human NCI-H23 cells assessed as growth inhibition after 48 hrs by SRB assay; assay type: functional; conditions: NCI-H23, 48 h; outline: as §2
HL-60(TB) = experiment: Cytotoxicity against human HL-60(TB) cells assessed as growth inhibition after 48 hrs by SRB assay; assay type: functional; conditions: HL-60, 48 h
Outline: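 NCI 60-human-cancer-cell-line screen; only compounds meeting predetermined threshold inhibition criteria in the single-dose test went on to the 5-dose screen. Cells exposed for 48 h and growth read by sulforhodamine B assay. GI50 is the molar concentration giving 50% growth inhibition of tumour cells.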

K562 = experiment: Cytotoxicity against human K562 cells assessed as growth inhibition after 48 hrs by SRB assay; assay type: functional; conditions: K562, 48 h; outline: as §2
PC-3 = experiment: Cytotoxicity against human PC3 cells assessed as growth inhibition after 48 hrs by SRB assay; assay type: functional; conditions: PC-3, 48 h; outline: as §2
NCI-H522 = experiment: Cytotoxicity against human NCI-H522 cells assessed as growth inhibition after 48 hrs by SRB assay; assay type: functional; conditions: NCI-H522, 48 h; outline: as §2
SNB-19 = experiment: Cytotoxicity against human SNB19 cells assessed as growth inhibition after 48 hrs by SRB assay; assay type: functional; conditions: SNB-19, 48 h; outline: as §2
SR = experiment: Cytotoxicity against human SR cells assessed as growth inhibition after 48 hrs by SRB assay; assay type: functional; outline: as §2
SF-268 = experiment: Cytotoxicity against human SF268 cells assessed as growth inhibition after 48 hrs by SRB assay; assay type: functional; conditions: SF-268, 48 h; outline: as §2
SF-539 = experiment: Cytotoxicity against human SF539 cells assessed as growth inhibition after 48 hrs by SRB assay; assay type: functional; conditions: SF-539, 48 h; outline: as §2
DU-145 = experiment: Cytotoxicity against human DU145 cells assessed as growth inhibition after 48 hrs by SRB assay; assay type: functional; conditions: DU-145, 48 h; outline: as §2

Row | SMILES | inhibition (Ovis aries) | GI50 (SN12C) | GI50 (NCI/ADR-RES) | GI50 (MDA-MB-231) | GI50 (RXF 393) | GI50 (Hs-578T) | GI50 (SNB-75) | GI50 (MDA-MB-435) | GI50 (CCRF-CEM) | IC50 [1] | GI50 (OVCAR-3) | GI50 (ACHN) | GI50 (Malme-3M) | GI50 (SW-620) | GI50 (M14) | GI50 (NCI-H460) | GI50 (KM12) | GI50 (BT-549) | GI50 (HCT-15) | GI50 (SK-OV-3) | also measured
1 | COc1ccc(C(=O)c2cc(F)c(F)c(OC)c2F)cc1O | 88% | 5160 nM | 789 nM | 2090 nM | 2470 nM | 1600 nM | 1740 nM | 285 nM | 3310 nM | 28200 nM | 1500 nM | 6840 nM | 9530 nM | 703 nM | 804 nM | 2230 nM | 1030 nM | 3130 nM | 1760 nM | 2440 nM | GI50 (NCI-H23): 3750 nM; GI50 (HL-60(TB)): 2020 nM; GI50 (K562): 186 nM; GI50 (PC-3): 3720 nM; GI50 (NCI-H522): 1340 nM; GI50 (SNB-19): 4390 nM; GI50 (SR): 969 nM; GI50 (SF-268): 3850 nM; GI50 (SF-539): 2470 nM; GI50 (DU-145): 2080 nM
2 | COc1cc(C(=O)c2cc(OC)c(OC)c(OC)c2)c(OC)cc1F | 77% | 602 nM | 68 nM | 388 nM | 144 nM | 194 nM | 109 nM | 25 nM | 192 nM | 24000 nM | 45 nM | 693 nM | 433 nM | 63 nM | 72 nM | 115 nM | 50 nM | 365 nM | 55 nM | 213 nM | GI50 (NCI-H23): 421 nM; GI50 (HL-60(TB)): 203 nM; GI50 (K562): 46 nM; GI50 (PC-3): 207 nM; GI50 (NCI-H522): 102 nM; GI50 (SNB-19): 419 nM; GI50 (SR): 43 nM; GI50 (SF-268): 748 nM; GI50 (SF-539): 164 nM; GI50 (DU-145): 257 nM
3 | C=C(c1ccc(OC)c(O)c1)c1cc(F)c(F)c(OC)c1F | 77% | 209 nM | 38 nM | 94 nM | 176 nM | 52 nM | 55 nM | 19 nM | 37 nM | 42200 nM | 217 nM | 67 nM | 44 nM | 45 nM | 38 nM | 343 nM | 47 nM | 61 nM | 45 nM | 94 nM | GI50 (NCI-H23): 385 nM; GI50 (HL-60(TB)): 23 nM; GI50 (K562): 37 nM; GI50 (PC-3): 140 nM; GI50 (NCI-H522): 25 nM; GI50 (SNB-19): 67 nM; GI50 (SR): 15 nM; GI50 (SF-268): 75 nM; GI50 (SF-539): 31 nM; GI50 (DU-145): 139 nM
